Assays:
[1] = (§1) Cytotoxicity against human OC2 cells after 24 hrs by MTT assay; type: functional, cell-based; conditions: OC2, 24 h
Summary of the method: (§2)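 Human oral squamous carcinoma lines, from primary tumours of adult male Taiwanese betel quid chewers, exposed to a range of concentrations for 24 h. DMSO control. Viable cells read by MTT reduction to formazan (absorbance). IC50 is the concentration giving a 50% fall in absorbance relative to control.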

OC2 [2] = assay: as §1; type: functional, cell-based; summary of the method: as §2
[3] = (§3) Cytotoxicity against human OECM1 cells after 24 hrs by MTT assay; type: functional, cell-based; conditions: OECM1, 24 h; summary of the method: as §2
OECM1 [4] = assay: as §3; type: functional, cell-based; summary of the method: as §2
[5] = Cytotoxicity against human gingival fibroblast at up to 50 uM after 24 hrs by MTT assay
Summary of the method: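 Normal human gingival fibroblasts exposed to a range of concentrations for 24 h, with 50 the highest tested. DMSO vehicle control. Viability read by MTT formazan absorbance and compared with control for statistical significance.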

[6] = Induction of apoptosis in human OECM1 cells assessed as early apoptotic cells at 25 uM after 3 hrs by Annexin V-FITC and propidium iodide staining (reference value: 0.69%); type: functional
[7] = Induction of apoptosis in human OECM1 cells assessed as early apoptotic cells at 50 uM after 3 hrs by Annexin V-FITC and propidium iodide staining (reference value: 0.69%); type: functional
[8] = Induction of apoptosis in human OC2 cells assessed as early apoptotic cells at 25 uM after 3 hrs by Annexin V-FITC and propidium iodide staining (reference value: 0.67%); type: functional
[9] = Induction of apoptosis in human OC2 cells assessed as early apoptotic cells at 50 uM after 3 hrs by Annexin V-FITC and propidium iodide staining (reference value: 0.67%); type: functional
[10] = Induction of apoptosis in human OECM1 cells assessed as late apoptotic cells at 25 uM after 3 hrs by Annexin V-FITC and propidium iodide staining (reference value: 5.18%); type: functional
[11] = Induction of apoptosis in human OECM1 cells assessed as late apoptotic cells at 50 uM after 3 hrs by Annexin V-FITC and propidium iodide staining (reference value: 5.18%); type: functional
[12] = Induction of apoptosis in human OC2 cells assessed as late apoptotic cells at 25 uM after 3 hrs by Annexin V-FITC and propidium iodide staining (reference value: 1.92%); type: functional
[13] = Induction of apoptosis in human OC2 cells assessed as late apoptotic cells at 50 uM after 3 hrs by Annexin V-FITC and propidium iodide staining (reference value: 1.92%); type: functional
[14] = Induction of apoptosis in human OECM1 cells assessed as caspase 3 activity at 25 uM after 3 hrs by flow cytometry (reference value: 52.34%); type: functional
[15] = Induction of apoptosis in human OECM1 cells assessed as caspase 3 activity at 50 uM after 3 hrs by flow cytometry (reference value: 52.34%); type: functional
[16] = Induction of apoptosis in human OC2 cells assessed as caspase 3 activity at 25 uM after 3 hrs by flow cytometry (reference value: 48.99%); type: functional
[17] = Induction of apoptosis in human OC2 cells assessed as caspase 3 activity at 50 uM after 3 hrs by flow cytometry (reference value: 48.99%); type: functional
OECM1 [18] = assay: Induction of apoptosis in human OECM1 cells assessed as caspase 3 activity at 50 uM by flow cytometry; type: functional, cell-based; conditions: TDE = time-dependent effect
Summary of the method: (§4)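 OC-2 or OEC-M1 OSCC cells exposed to 50 µM for 3 h, 6 h and 9 h to follow caspase-3 activity over time. Activity read by flow cytometry with a specific peptide substrate.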

[19] = Induction of apoptosis in human OC2 cells assessed as cytoplasmic histone-associated DNA fragmentation at 50 uM after 4 hrs by TUNEL assay (reference value: 28.6%); type: functional
Summary of the method: (§5)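 After 4 h exposure to 25 or 50 µM or DMSO vehicle, OC-2 and OEC-M1 oral cancer cells were scored for DNA fragmentation by TUNEL labeling with flow cytometry, as % of cells. Mean ± SD of three determinations.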

[20] = Induction of apoptosis in human OC2 cells assessed as cytoplasmic histone-associated DNA fragmentation at 25 uM after 4 hrs by TUNEL assay (reference value: 28.6%); type: functional; summary of the method: as §5
[21] = Induction of apoptosis in human OECM1 cells assessed as cytoplasmic histone-associated DNA fragmentation at 50 uM after 4 hrs by TUNEL assay (reference value: 8.15%); type: functional; summary of the method: as §5
[22] = Induction of apoptosis in human OECM1 cells assessed as cytoplasmic histone-associated DNA fragmentation at 25 uM after 4 hrs by TUNEL assay (reference value: 8.15%); type: functional; summary of the method: as §5
OC2 [23] = assay: Induction of apoptosis in human OC2 cells assessed as caspase 3 activity at 50 uM by flow cytometry; type: functional, cell-based; conditions: TDE = time-dependent effect; summary of the method: as §4
OECM1 [24] = assay: Induction of apoptosis in human OECM1 cells assessed as PARP cleavage after 6 hrs by Western blotting; type: functional, cell-based
Summary of the method: (§6)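 OEC-M1 cells exposed to 10, 25 or 50 µM or DMSO for 6 h. Equal amounts of total lysate immunoblotted for Bcl-2, Bcl-xL, Bax and PARP (116-kDa full-length, 85-kDa cleaved), with β-actin as loading control. Bands quantified as fold of vehicle control after β-actin normalization.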

OECM1 [25] = assay: Induction of apoptosis in human OECM1 cells assessed as increase of Bax protein expression after 6 hrs by Western blotting; type: functional, cell-based; summary of the method: as §6
OECM1 [26] = assay: Induction of apoptosis in human OECM1 cells assessed as decrease of Bcl-2 protein expression after 6 hrs by Western blotting; type: functional, cell-based; summary of the method: as §6
OECM1 [27] = assay: Induction of apoptosis in human OECM1 cells assessed as decrease of Bcl-xL protein expression after 6 hrs by Western blotting; type: functional, cell-based; summary of the method: as §6

SMILES: C=C(CC[C@@H](C)[C@H]1CC[C@H]2C3=C(C(=O)C[C@]12C)[C@@]1(C)CCC(=O)[C@@H](C)[C@@H]1CC3)C(C)C(=O)OC (some centres not stated) [METHYLANTCINATE A]
- IC50 [1]: 37.4 µM
- Activity (OC2 [2]): Dose-dependent effect
- IC50 [3]: 24.5 µM
- Activity (OECM1 [4]): Dose-dependent effect
- Activity [5]: Non-toxic
- Activity [6]: 59.73%
- Activity [7]: 62.33%
- Activity [8]: 15.35%
- Activity [9]: 9.09%
- Activity [10]: 23.63%
- Activity [11]: 27.71%
- Activity [12]: 13.2%
- Activity [13]: 14.3%
- Activity [14]: 66.86%
- Activity [15]: 87.07%
- Activity [16]: 59.19%
- Activity [17]: 69.06%
- Activity (OECM1 [18]): tde
- Activity [19]: 52.55%
- Activity [20]: 41.07%
- Activity [21]: 57.8%
- Activity [22]: 56.5%
- Activity (OC2 [23]): tde
- Activity (OECM1 [24]): Dose-dependent effect
- Activity (OECM1 [25]): Dose-dependent effect
- Activity (OECM1 [26]): Dose-dependent effect
- Activity (OECM1 [27]): Dose-dependent effect
